A short description of assay [1]: inhibitors of TNFa-induced NFkB p65 translocation, primary screen, imaging, HUVEC, MLSMR starter and 10KST1 sets (AID 438;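 active = inhibition above 20% together with a positive visual image hit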;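 also: compound added about 3h40 before a 20 min TNFalpha stimulation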;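 as to inhibition: signal is the nuclear over cytoplasmic p65 intensity ratio per well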). The note with it: HUVEC TNFa-induced p65 nuclear translocation; cell count: measured here: nuclei count (cytotoxicity indicator), at 2.08 µM; inhibition: at 2 µM, stronger effect = higher value, 0% TNFa-plus-vehicle, 100% no-TNFa wells.
The nature of assay [2]: inhibitors of mutant huntingtin aggregation, primary screen, imaging, exon1htt(103Q)mCFP cells, high-content imaging (AID 483;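 active = visual image review flags a hit and inhibition of aggregation exceeds 20%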;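 also: compound exposure lasted 3 days before fixation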;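 as to nuclei count: percent of the per-plate median nuclei count of sample wells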). Conditions: exon1htt(103Q)mCFP cell line, aggregate imaging, at 2 µM; inhibition of aggregation: stronger effect = higher value; nuclei count: measured here: cell count, toxicity.
A short description of assay [3]: inhibitors of E-selectin induction by TNFa, primary screen, imaging, HUVEC, immunofluorescence, MLSMR starter and 10KST1 sets (AID 487;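 active = visually confirmed hit in the image check and inhibition above 20%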;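 as to inhibition: signal is fraction of cell area covered by stained E-selectin grains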;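 as to nuclei count: 100% = median nuclei count of all wells on the same plate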). The note with it: HUVEC TNFalpha-induced E-selectin immunofluorescence imaging, at 2 µM; inhibition: stronger effect = higher value; nuclei count: measured here: cell number, toxicity.
Assay [4] addresses Voltage-gated potassium channel subunit beta-2 (Rattus norvegicus) (UniProt P62483). Briefly: KvBeta enzyme negative modulators, primary screen, biochemical, NADPH fluorescence (AID 622;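 active = fluorescence slope higher than the sample average by over 3 SD, cut at about -0.22 in these data, passing the limit was not always enough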;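 also: slope of raw intensity against log time taken from 70 to 1610 s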). The note with it: recombinant KvBeta, 4-cyanobenzaldehyde reduction, at 10 µM, stronger effect = higher value.
For assay [5] the target is unchanged. Briefly: KvBeta positive modulators, primary screen, biochemical, NADPH fluorescence (AID 623;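 active = NADPH fluorescence slope more negative than the mean of all samples by about 3 SD, 99.7% confidence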;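 also: fluorescence intensity change per second fitted from 20 to 320 s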). The note with it: Recombinant KvBeta, NADPH fluorescence decrease slope, 10 min; at 10 µM; stronger effect = lower value.
In assay [6] the target is Muscarinic acetylcholine receptor M4 (Homo sapiens) (UniProt P08173). Briefly: compounds altering M4/GIRK thallium flux, either direction, primary screen, M4 allosteric agonist project, cell-based, HEK293 M4/GIRK, BTC-AM (AID 625;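 active = fluorescence slope after compound addition differing from the mean of all tested samples at 99.7% confidence, mostly higher but some lower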;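 also: thallium influx through GIRK channels coupled to M4 in HEK293 cells with BTC-AM dye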). Conditions: at 10 µM, actives lie on both sides. In a few lines: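 Material – HEK293 cells with M4 receptor and GIRK channels · Buffer or medium – pH 7.3 thallium assay buffer · Doses – one dose, 10 µM final · Timing – cells overnight at 37 °C, BTC-AM loading 1 h, reads 2 min total · Measured by – kinetic fluorescence with BTC-AM dye · Controls – carbachol and DMSO controls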
Sequence of Muscarinic acetylcholine receptor M4 (Homo sapiens) (P08173 whole entry, looked up): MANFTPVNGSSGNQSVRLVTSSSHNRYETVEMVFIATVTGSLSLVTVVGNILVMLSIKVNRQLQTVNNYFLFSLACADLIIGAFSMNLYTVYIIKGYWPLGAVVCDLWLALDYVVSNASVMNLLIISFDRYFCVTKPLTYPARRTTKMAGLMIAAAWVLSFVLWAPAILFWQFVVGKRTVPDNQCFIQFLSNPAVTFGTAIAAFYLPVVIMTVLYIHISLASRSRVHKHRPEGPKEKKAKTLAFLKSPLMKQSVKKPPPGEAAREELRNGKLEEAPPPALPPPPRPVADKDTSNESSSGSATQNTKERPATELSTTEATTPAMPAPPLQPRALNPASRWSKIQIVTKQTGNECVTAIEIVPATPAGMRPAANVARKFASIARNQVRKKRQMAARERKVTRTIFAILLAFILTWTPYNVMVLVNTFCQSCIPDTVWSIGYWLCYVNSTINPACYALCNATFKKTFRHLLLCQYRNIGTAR

The nature of assay [7]: inhibitors of Sendai virus-induced IRF3 signaling, primary screen, TLR/RLR signaling modifier project, cell-based, Sendai virus stimulus, luciferase, 10K MLSCN set (AID 602276;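 active = inhibition at or above 50% at 10 µM; inactive = inhibition below 50%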;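 also: firefly luciferase from ISG56 promoter only with Renilla not read in this screen; 0% = Sendai virus plus DMSO and 100% = medium plus DMSO without virus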). The note with it: HEK293 RL24 IRF3 luciferase reporter, at 10 µM, stronger effect = higher value. For orientation: In a reporter assay the amount or activity of a reporter protein is the signal.
The nature of assay [8]: inhibitors of poly I:C-induced TLR3 signaling, primary screen, cell-based, poly I:C stimulus, luciferase, 10K MLSCN set (AID 602277). Conditions: HEK293-TLR3 RL24 IRF3 luciferase reporter, at 10 µM, stronger effect = higher value.

Active and inactive are the calls of the source.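 The calls were made as follows, unless noted: active = inhibition of the reporter signal at or above 50%; inactive = inhibition below 50%.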

Sequence of Voltage-gated potassium channel subunit beta-2 (Rattus norvegicus) (P62483 whole entry, looked up): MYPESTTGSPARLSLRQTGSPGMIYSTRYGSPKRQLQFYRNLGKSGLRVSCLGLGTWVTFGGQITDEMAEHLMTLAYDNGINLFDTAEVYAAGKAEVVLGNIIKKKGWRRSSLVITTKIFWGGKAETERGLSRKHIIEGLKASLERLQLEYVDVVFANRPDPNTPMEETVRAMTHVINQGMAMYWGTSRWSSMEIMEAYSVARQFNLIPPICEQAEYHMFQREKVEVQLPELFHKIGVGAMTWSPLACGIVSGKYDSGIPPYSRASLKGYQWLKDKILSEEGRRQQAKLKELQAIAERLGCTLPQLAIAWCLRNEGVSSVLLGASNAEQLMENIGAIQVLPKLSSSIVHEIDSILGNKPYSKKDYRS

Usually inhibition stands for the drop in the measured response relative to a control, in per cent. `Cn1c(=O)c(C(=S)NC(=O)C2CC2)c(N)n(Cc2ccccc2)c1=O`: in assay [1], the cell count was 381. Also, the inhibition in assay [1] is -8% (inactive); in assay [3], -77.3% (inactive); in assay [7], 10.8% (inactive); in assay [8], 14.5% (inactive). In addition, in assay [2], the inhibition of aggregation is 14.6% (inactive). Moreover, the nuclei count in assay [2] is 111%; in assay [3] it was 141%. In addition, the fluorescence slope is -0.48 (inactive) in assay [4] and 0.00619 (inactive) in assay [6]. In assay [5], the NADPH fluorescence slope is -3.3e-05 (inactive).
`O=C(Cn1c(SCC(=O)N2CCCc3ccccc32)nc2ccccc21)N1CCCC1`: in assay [1], the cell count turned out to be 723. Further, the inhibition is -5.1% (inactive) in assay [1], -126% (inactive) in assay [3], 1.52% (inactive) in assay [7] and 20.1% (inactive) in assay [8]. In assay [2], the inhibition of aggregation was -15.7% (inactive). Further, the nuclei count in assay [2] came to 107%; in assay [3] it was 124%. Besides, the fluorescence slope is -0.458 (inactive) in assay [4] and 0.00587 (inactive) in assay [6]. For the same compound, the NADPH fluorescence slope in assay [5] was -3.6e-05 (inactive).
As to `CN(C)CCSc1nnc2sc3ccccc3n12`, the cell count in assay [1] turned out to be 599. Besides, the inhibition in assay [1] was -5% (inactive); in assay [3] it was -71.5% (inactive); in assay [7], -0.357% (inactive); in assay [8] it was 12.6% (inactive). For the same compound, the inhibition of aggregation in assay [2] was -2.2% (inactive). The nuclei count stood at 105% in assay [2] and 110% in assay [3]. Besides, the fluorescence slope is -0.477 (inactive) in assay [4] and 0.00534 (inactive) in assay [6]. Besides, the NADPH fluorescence slope in assay [5] was -5.9e-05 (inactive).
Regarding `COc1ccc(N2C(=O)CC(N3CCN(S(=O)(=O)c4c(F)cccc4F)CC3)C2=O)cc1OC` (centres undefined), the cell count in assay [1] came to 418. Also, the inhibition in assay [1] is -6.6% (inactive); in assay [3], -20.1% (inactive); in assay [7] it was 9.5% (inactive); in assay [8], 12.6% (inactive). Further, the inhibition of aggregation in assay [2] was 1% (inactive). Further, the figures for the nuclei count in assay [2] and in assay [3] were 99.7% and 112%, respectively. Besides, the results for the fluorescence slope in assay [4] and in assay [6] were -0.572 (inactive) and 0.00422 (inactive), respectively. Besides, the NADPH fluorescence slope in assay [5] is -1.2e-05 (inactive).
Turning to `Cc1ccc2nc(NC(=O)C3CCN(S(=O)(=O)c4cccc5nsnc45)CC3)sc2c1`, the cell count in assay [1] came to 540. For the same compound, the inhibition in assay [1] is 0% (inactive); in assay [3], 38.3% (inactive); in assay [7], -4.97% (inactive); in assay [8], -45% (inactive). Besides, in assay [2], the inhibition of aggregation was -1.9% (inactive). Moreover, the nuclei count in assay [2] came to 105%; in assay [3], 100%. Besides, the fluorescence slope in assay [4] was -0.414 (inactive); in assay [6] it was 0.00593 (inactive). Moreover, in assay [5], the NADPH fluorescence slope is -9.1e-05 (inactive).
For `CCCCOC(=O)Nc1nc2ccc(OC)cc2s1`, the cell count in assay [1] was determined as 743. Also, the inhibition was -10.1% (inactive) in assay [1], -29.1% (inactive) in assay [3], -0.307% (inactive) in assay [7] and -118% (inactive) in assay [8]. In addition, the inhibition of aggregation in assay [2] was 7.1% (inactive). For the same compound, the nuclei count in assay [2] was determined as 100%; in assay [3] it was 108%. The fluorescence slope in assay [4] is -0.324 (inactive); in assay [6], 0.00658 (inactive). Also, in assay [5], the NADPH fluorescence slope was -5.1e-05 (inactive).
As to `CC1CN(S(=O)(=O)c2cccc(C(=O)OCc3cc(=O)oc4cc(O)ccc34)c2)CC(C)O1` (centres undefined), in assay [1], the cell count is 380. Besides, the inhibition in assay [1] was -2.9% (inactive); in assay [3] it was -28.2% (inactive); in assay [7], 23.9% (inactive); in assay [8], 23.3% (inactive). Further, the inhibition of aggregation in assay [2] is 3% (inactive). In addition, the nuclei count in assay [2] came out at 100%; in assay [3] it was 83%. In addition, the fluorescence slope in assay [4] was -0.288 (inactive); in assay [6], 0.00505 (inactive). Besides, the NADPH fluorescence slope in assay [5] was -7.6e-05 (inactive).
For the compound `Cc1cc(S(=O)(=O)NC2CCCCC2)ccc1OCC(=O)NCc1ccccn1`, the cell count in assay [1] came to 346. In addition, the inhibition in assay [1] is -8.6% (inactive); in assay [3] it was -70.2% (inactive); in assay [7], 20.7% (inactive); in assay [8] it was 34% (inactive). For the same compound, the inhibition of aggregation in assay [2] is 7.8% (inactive). Further, the nuclei count in assay [2] came to 96.4%; in assay [3], 106%. For the same compound, the values for the fluorescence slope in assay [4] and in assay [6] were -0.607 (inactive) and 0.0059 (inactive), respectively. Also, the NADPH fluorescence slope in assay [5] is 5.7e-06 (inactive).
`C=CCOc1ccc(C2C(C(=O)c3ccco3)=C(O)C(=O)N2Cc2cccnc2)cc1` (centres undefined): the cell count in assay [1] stood at 341. The inhibition is -7.7% (inactive) in assay [1], -61.9% (inactive) in assay [3], 17.4% (inactive) in assay [7] and 14.5% (inactive) in assay [8]. The inhibition of aggregation in assay [2] was -11.2% (inactive). The nuclei count in assay [2] stood at 107%; in assay [3], 103%. The fluorescence slope in assay [4] was -0.543 (inactive); in assay [6] it was 0.00458 (inactive). For the same compound, the NADPH fluorescence slope in assay [5] is -0.000128 (inactive).
Regarding `CCNCCNC(=O)c1c(O)c2ccccc2n(CC)c1=O`, in assay [1], the cell count was determined as 289. Also, the inhibition is -1.4% (inactive) in assay [1], 29.6% (inactive) in assay [3], 10% (inactive) in assay [7] and 13.5% (inactive) in assay [8]. Besides, the inhibition of aggregation in assay [2] was -5.8% (inactive). For the same compound, the nuclei count in assay [2] came out at 60.8%; in assay [3] it was 99.7%. Also, the fluorescence slope in assay [4] is -0.539 (inactive); in assay [6], 0.0077 (inactive). Besides, in assay [5], the NADPH fluorescence slope is -4.3e-05 (inactive).
Consider `CCOc1cccc(C(=O)Nc2cccc(-c3nc4ncccc4o3)c2C)c1`, for which the cell count in assay [1] was 333. The inhibition is 3.3% (inactive) in assay [1], -46.8% (inactive) in assay [3], 11.9% (inactive) in assay [7] and -11.2% (inactive) in assay [8]. In addition, the inhibition of aggregation in assay [2] is 10.5% (inactive). For the same compound, the nuclei count in assay [2] came to 103%; in assay [3] it was 108%. Also, the fluorescence slope is -0.545 (inactive) in assay [4] and 0.00572 (inactive) in assay [6]. In addition, the NADPH fluorescence slope in assay [5] is -3e-05 (inactive).
With `O=C(c1ccco1)N1CCN(c2c(-c3ccccc3)c3cc(Cl)ccc3[nH]c2=O)CC1`, in assay [1], the cell count came to 603. The inhibition in assay [1] was 2.1% (inactive); in assay [3], -72.2% (inactive); in assay [7] it was 24.2% (inactive); in assay [8], 25.7% (inactive). Moreover, the inhibition of aggregation in assay [2] is -2.2% (inactive). The results for the nuclei count in assay [2] and in assay [3] were 119% and 118%, respectively. For the same compound, the fluorescence slope in assay [4] is -0.456 (inactive); in assay [6], 0.00537 (inactive). The NADPH fluorescence slope in assay [5] was 2.5e-05 (inactive).
For the compound `CC1=C(C#N)C(=O)NC(C)(C)C1`, in assay [1], the cell count turned out to be 410. Moreover, the inhibition in assay [1] is 4.1% (inactive); in assay [3] it was 6.4% (inactive); in assay [7], 13.9% (inactive); in assay [8], 21.4% (inactive). Further, the inhibition of aggregation in assay [2] is -3.7% (inactive). Besides, the results for the nuclei count in assay [2] and in assay [3] were 100% and 109%, respectively. Besides, the fluorescence slope was -0.413 (inactive) in assay [4] and 0.00867 (inactive) in assay [6]. In assay [5], the NADPH fluorescence slope is 1.8e-05 (inactive).
As for `O=C(O)CCCNS(=O)(=O)c1ccc(NCc2ccccc2)c(C(=O)O)c1`, the cell count in assay [1] was determined as 687. The inhibition in assay [1] is 6.7% (inactive); in assay [3] it was 7% (inactive); in assay [7] it was 10.5% (inactive); in assay [8], 10.3% (inactive). For the same compound, the inhibition of aggregation in assay [2] is 2.8% (inactive). In addition, the nuclei count amounted to 87.1% in assay [2] and 91.1% in assay [3]. Further, the fluorescence slope in assay [4] was -0.343 (inactive); in assay [6] it was 0.00502 (inactive). Besides, the NADPH fluorescence slope in assay [5] is -5e-05 (inactive).

Source of the values: PubChem BioAssay.
